Key:
[1] = Plasma glucose-lowering activity at a dosage of 0.005% in the diet in KKA(y) mice.; format: functional, Mus musculus
In short: (§1)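 KKAy mice (9–13 weeks old), five per group, grouped by blood glucose after 3 d on powdered CE-2 chow. Dietary admixture at 0.001, 0.005 or 0.01% for 4 d, food and water ad libitum. Orbital-vein plasma glucose measured enzymatically and expressed as maximum percent reduction versus control; Dunnett's test.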

[2] = species: Mus musculus; test: Plasma glucose-lowering activity at a dosage of 0.01% in the diet in KKAy mice; format: functional; in short: as §1
[3] = Plasma lipid-lowering activity at a dosage of 0.005% in the diet in KKA(y) mice.; format: functional, Mus musculus
In short: (§2)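 KKAy mice (9–13 weeks old), five per group, on powdered CE-2 diet containing compound at 0.001, 0.005 or 0.01% for 4 d. Plasma triglyceride from orbital-vein blood measured enzymatically and reported as maximum percent reduction from control; Dunnett's test; less than 10% reduction flagged.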

[4] = Plasma lipid-lowering activity at a dosage of 0.01% in the diet in KKAy mice; format: functional, Mus musculus; in short: as §2
[5] = species: Mus musculus; test: Plasma lipid-lowering activity at a dosage of 0.005% in the diet in KKAy mice;LA denotes less than 10% reduction at this dosage; format: functional, organism-based; in short: as §2
[6] = biological target: T1, RXR alpha/PPAR gamma (Homo sapiens, UniProt P19793+P37231); test: Transcriptional activation in COS cells expressing PPAR gamma and RXR alpha
T1 sequence (P37231 whole entry): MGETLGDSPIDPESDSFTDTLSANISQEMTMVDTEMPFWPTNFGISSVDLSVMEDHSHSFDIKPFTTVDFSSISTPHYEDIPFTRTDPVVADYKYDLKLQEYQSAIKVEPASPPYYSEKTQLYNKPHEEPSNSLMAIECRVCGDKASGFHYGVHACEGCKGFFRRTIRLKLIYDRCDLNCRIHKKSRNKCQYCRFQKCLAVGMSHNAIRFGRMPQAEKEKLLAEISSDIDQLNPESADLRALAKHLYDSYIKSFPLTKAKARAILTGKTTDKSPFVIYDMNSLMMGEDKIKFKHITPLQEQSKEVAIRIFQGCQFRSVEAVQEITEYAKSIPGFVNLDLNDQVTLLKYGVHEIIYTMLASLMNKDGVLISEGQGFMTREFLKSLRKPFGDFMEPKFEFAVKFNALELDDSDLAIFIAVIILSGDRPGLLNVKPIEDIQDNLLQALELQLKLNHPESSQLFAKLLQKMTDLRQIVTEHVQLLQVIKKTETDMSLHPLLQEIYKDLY
T1 sequence (P19793 whole entry): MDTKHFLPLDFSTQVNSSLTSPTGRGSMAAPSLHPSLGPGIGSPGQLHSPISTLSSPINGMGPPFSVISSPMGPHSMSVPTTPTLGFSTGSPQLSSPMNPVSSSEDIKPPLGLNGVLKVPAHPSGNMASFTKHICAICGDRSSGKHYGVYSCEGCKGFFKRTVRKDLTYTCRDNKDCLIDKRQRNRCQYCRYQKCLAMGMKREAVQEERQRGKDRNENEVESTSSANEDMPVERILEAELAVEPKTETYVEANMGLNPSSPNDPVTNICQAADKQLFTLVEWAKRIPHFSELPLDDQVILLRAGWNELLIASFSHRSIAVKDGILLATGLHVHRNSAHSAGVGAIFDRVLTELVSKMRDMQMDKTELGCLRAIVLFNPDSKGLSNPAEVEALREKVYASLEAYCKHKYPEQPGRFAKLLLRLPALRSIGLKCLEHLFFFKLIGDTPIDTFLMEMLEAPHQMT

[7] = species: Mus musculus; test: Effective dose for 25% reduction in plasma glucose-lowering activity in KKAy mice; format: functional
In short: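 KKAy mice (9–13 weeks old), five per group, allocated by blood glucose after 3 d on powdered CE-2 chow. Compounds given as dietary admix at three levels chosen from first screening, 4 d ad libitum. Orbital-vein plasma glucose assayed enzymatically. Dose in mg/kg/d computed from food intake and body weight; ED25 derived by linear regression.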

[8] = species: Rattus norvegicus; test: (§3) Effective dose for 25% reduction in glucose-lowering activity in Wistar fatty rats; format: functional
In short: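 Wistar fatty rats (10–15 weeks old), five per group, allocated by plasma glucose and triglyceride. Oral dosing by stomach tube once daily for 6 d at three doses, suspended in 0.5% methyl cellulose; CE-2 pellets and water ad libitum. Tail-vein plasma glucose measured; ED25 taken from the three-dose response by linear regression.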

[9] = system: Rattus norvegicus; test: Plasma concentrations of R(+)-64 at a dose of 1 mg/kg in Jc1SD rats after intravenous administration after 10 min; format: functional, organism-based; set-up: dose 1 mg/kg
[10] = system: Rattus norvegicus; test: Plasma concentrations of R(+)-64 at a dose of 1 mg/kg in Jc1SD rats after intravenous administration after 120 min; format: functional, organism-based; set-up: dose 1 mg/kg
[11] = system: Rattus norvegicus; test: Plasma concentrations of R(+)-64 at a dose of 1 mg/kg in Jc1SD rats after intravenous administration after 15 min; format: functional, organism-based; set-up: dose 1 mg/kg
[12] = system: Rattus norvegicus; test: Plasma concentrations of R(+)-64 at a dose of 1 mg/kg in Jc1SD rats after intravenous administration after 5 min; format: functional, organism-based; set-up: dose 1 mg/kg
[13] = system: Rattus norvegicus; test: Plasma concentrations of R(+)-64 at a dose of 1 mg/kg in Jc1SD rats after intravenous administration after 60 min; format: functional, organism-based; set-up: dose 1 mg/kg
[14] = system: Rattus norvegicus; test: Plasma concentrations of S(-)-64 at a dose of 1 mg/kg in Jc1SD rats after intravenous administration after 10 min; format: functional, organism-based; set-up: dose 1 mg/kg
[15] = system: Rattus norvegicus; test: Plasma concentrations of S(-)-64 at a dose of 1 mg/kg in Jc1SD rats after intravenous administration after 15 min; format: functional, organism-based; set-up: dose 1 mg/kg
[16] = system: Rattus norvegicus; test: Plasma concentrations of S(-)-64 at a dose of 1 mg/kg in Jc1SD rats after intravenous administration after 30 min; format: functional, organism-based; set-up: dose 1 mg/kg
[17] = system: Rattus norvegicus; test: Plasma concentrations of S(-)-64 at a dose of 1 mg/kg in Jc1SD rats after intravenous administration after 5 min; format: functional, organism-based; set-up: dose 1 mg/kg
[18] = system: Rattus norvegicus; test: Plasma concentrations of S(-)-64 at a dose of 1 mg/kg in Jc1SD rats after intravenous administration after 60 min; format: functional, organism-based; set-up: dose 1 mg/kg
[19] = system: Rattus norvegicus; test: Plasma concentrations of R(+)-64 at a dose of 1 mg/kg in Jc1SD rats after intravenous administration after 30 min; format: functional, organism-based; set-up: dose 1 mg/kg
[20] = system: Rattus norvegicus; test: Plasma concentration at a dose of 1 mg/kg in Jc1SD rats after intravenous administration upon racemisation after 10 min; format: functional, organism-based; set-up: dose 1 mg/kg
[21] = system: Rattus norvegicus; test: Plasma concentration at a dose of 1 mg/kg in Jc1SD rats after intravenous administration upon racemisation after 120 min; format: functional, organism-based; set-up: dose 1 mg/kg
[22] = system: Rattus norvegicus; test: Plasma concentration at a dose of 1 mg/kg in Jc1SD rats after intravenous administration upon racemisation after 15 min; format: functional, organism-based; set-up: dose 1 mg/kg
[23] = system: Rattus norvegicus; test: Plasma concentration at a dose of 1 mg/kg in Jc1SD rats after intravenous administration upon racemisation after 30 min; format: functional, organism-based; set-up: dose 1 mg/kg
[24] = system: Rattus norvegicus; test: Plasma concentration at a dose of 1 mg/kg in Jc1SD rats after intravenous administration upon racemisation after 5 min; format: functional, organism-based; set-up: dose 1 mg/kg
[25] = system: Rattus norvegicus; test: Plasma concentration at a dose of 1 mg/kg in Jc1SD rats after intravenous administration upon racemisation after 60 min; format: functional, organism-based; set-up: dose 1 mg/kg
[26] = system: Rattus norvegicus; test: Plasma concentration of enantiomer at a dose of 1 mg/kg in Jc1SD rats after intravenous administration upon racemisation after 10 min; format: functional, organism-based; set-up: dose 1 mg/kg
[27] = system: Rattus norvegicus; test: Plasma concentration of enantiomer at a dose of 1 mg/kg in Jc1SD rats after intravenous administration upon racemisation after 120 min; format: functional, organism-based; set-up: dose 1 mg/kg
[28] = system: Rattus norvegicus; test: Plasma concentration of enantiomer at a dose of 1 mg/kg in Jc1SD rats after intravenous administration upon racemisation after 15 min; format: functional, organism-based; set-up: dose 1 mg/kg
[29] = system: Rattus norvegicus; test: Plasma concentration of enantiomer at a dose of 1 mg/kg in Jc1SD rats after intravenous administration upon racemisation after 30 min; format: functional, organism-based; set-up: dose 1 mg/kg
[30] = system: Rattus norvegicus; test: Plasma concentration of enantiomer at a dose of 1 mg/kg in Jc1SD rats after intravenous administration upon racemisation after 5 min; format: functional, organism-based; set-up: dose 1 mg/kg
[31] = system: Rattus norvegicus; test: Plasma concentration of enantiomer at a dose of 1 mg/kg in Jc1SD rats after intravenous administration upon racemisation after 60 min; format: functional, organism-based; set-up: dose 1 mg/kg
[32] = species: Rattus norvegicus; test: as §3; format: functional; remark: listed apart in the source
In short: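 Wistar fatty rats, 10–15 weeks old, grouped five per group by plasma glucose and triglyceride. Compound suspended in 0.5% methyl cellulose, given orally by stomach tube once daily for 6 d at three concentrations. Animals had CE-2 pellets and water ad libitum. Plasma glucose measured enzymatically on tail-vein blood. ED25 (mg/kg/d) for 25% reduction from control derived by linear regression over the three doses.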

[33] = species: Mus musculus; test: Effective dose for 25% reduction in plasma lipid-lowering activity in KKAy mice; format: functional
In short: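 Male/female not stated; KKAy mice, 9–13 weeks old, fed powdered CE-2 chow 3 d, grouped (five per group) by blood glucose. Compounds given as dietary admixture at three levels (0.01, 0.005 or 0.001% in diet) for 4 d. Orbital-vein plasma triglyceride measured enzymatically as % reduction vs control; dose (mg/kg/d) from food intake and body weight; ED25 by linear regression.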

`Cc1oc(-c2ccccc2)nc1CCOc1ccc(CCCC2SC(=O)NC2=O)cc1` (centres undefined) showed an Activity [1] of 26, an Activity [2] of 35 and an Activity [3] of 18. For the same compound, the Activity [4] was 42.

For `Cc1oc(-c2ccccc2)nc1COc1ccc(CC2OC(=O)NC2=O)cc1` (centres undefined), the LA [5] was “Less than 10% reduction at this dosage” and the Activity [1] was 29.

Compound `Cc1sc(-c2ccccc2)nc1COc1ccc(CCCC2OC(=O)NC2=O)cc1` (single isomer, unassigned; (+)) has an EC50 [6] of 269 nM, an ED25 [7] of 1.44 mg/kg/day and an ED25 [8] of 0.23 mg/kg/day.

`COc1cc(CCCC2OC(=O)NC2=O)ccc1OCc1nc(-c2ccco2)oc1C` (stereo in doubt; (+)-64) gave a Concentration [9] of 6.06 µg/mL, a Concentration [10] of 1.46 µg/mL and a Concentration [11] of 5.13 µg/mL. The Concentration [12] was 6.46 µg/mL, the Concentration [13] was 3.19 µg/mL and the Concentration [14] was 0.02 µg/mL. The Concentration [15] was 0.02 µg/mL, the Concentration [16] was 0.02 µg/mL and the Concentration [17] was 0.02 µg/mL. The Concentration [18] was 0.02 µg/mL and the Concentration [19] was 4.78 µg/mL.

`COc1cc(CCCC2OC(=O)NC2=O)ccc1OCc1nc(-c2ccco2)oc1C` (single isomer, unassigned; (-)) gave a Concentration [20] of 0.04 µg/mL, a Concentration [21] of 0.07 µg/mL and a Concentration [22] of 0.04 µg/mL. The Concentration [23] was 0.05 µg/mL, the Concentration [24] was 0.04 µg/mL and the Concentration [25] was 0.07 µg/mL. It also gave a Concentration [26] of 4.3 µg/mL, a Concentration [27] of 1.61 µg/mL and a Concentration [28] of 3.97 µg/mL. For the same compound, the Concentration [29] was 3.65 µg/mL, the Concentration [30] was 4.78 µg/mL and the Concentration [31] was 2.94 µg/mL.

`CCc1ccc(CCOc2ccc(CC3SC(=O)NC3=O)cc2)nc1.Cl` (centres undefined) [PIOGLITAZONE HYDROCHLORIDE] showed an ED25 [32] of 0.5 mg/kg/day and an ED25 [33] of 6 mg/kg/day.

— ChEMBL document CHEMBL1135907, “Novel 5-substituted 2,4-thiazolidinedione and 2,4-oxazolidinedione derivatives as insulin sensitizers with antidiabetic activities” (J Med Chem, 2002)
